One experiment concerns Saccharomyces cerevisiae. As to the kind of experiment: Antifungal activity against Saccharomyces cerevisiae at 10 ug/disc after 48 hrs by disc diffusion assay. The format is functional. The settings on record: read-out: IZ. A digest of the protocol:
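Yeast grown on 1% yeast extract, 2% peptone, 1.5% agar with either 2% dextrose or 2% glycerol. Plates were spread with 0.5 mL of a suspension in H2O adjusted to OD600 0.5 and dried 1 h. Samples went onto 7 mm paper disks in 10 µL MeOH, air-dried 1 h. Zones were read every 24 h for 4 days. Filipin at 10 µg/disk was the positive control, MeOH and formic acid the negatives.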
For orientation: In agar diffusion tests the substance spreads into inoculated agar from a disc or well.

Another experiment deals with Botrytis. As to the kind of experiment: Antifungal activity against Botrytis cinerea at 10 ug/disc after 48 hrs by disc diffusion assay. The settings on record: read-out: IZ. Format: functional. The procedure, abridged:
(§1)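 Fungal targets grown on potato dextrose agar plates (9 cm), each spread with 0.6 mL of a conidial suspension (ca. 1 × 10^6 conidia/mL H2O) and dried 1 h. Samples went onto 7 mm filter paper disks in 10 µL MeOH, air-dried 1 h, then placed on the plates. Inhibition zones were read every 24 h for 4 days. Filipin at 10 µg/disk was the positive control, MeOH and formic acid at 10 µL/disk the negatives.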

For another experiment, the system named is Bacillus cereus. As to the kind of experiment: Antibacterial activity against Bacillus cereus at 10 ug/disc after 48 hrs by disc diffusion assay. The conditions noted are these: read-out: IZ. Format: functional. A digest of the protocol: (§2)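 Target strains grown on nutrient agar plates (9 cm), each spread with 0.6 mL of a 24 h nutrient broth culture and dried 1 h. Samples went onto 7 mm filter paper disks in 10 µL MeOH and were air-dried 1 h before placement. Inhibition zones were checked every 24 h for 4 days. Tetracycline at 10 µg/disk was the positive control, MeOH and formic acid at 10 µL/disk the negatives.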

Another experiment concerns Escherichia coli. The experiment can be described thus: Antibacterial activity against Escherichia coli at 10 ug/disc after 48 hrs by disc diffusion assay. The settings on record: read-out: IZ. Format: functional. A digest of the protocol:
as §2

A further experiment has as its system Colletotrichum. The experiment can be described thus: Antifungal activity against Colletotrichum acutatum at 10 ug/disc after 48 hrs by disc diffusion assay. The format is functional. The settings on record: read-out: IZ. The procedure, abridged:
as §1

Another experiment relates to Beauveria bassiana. The experiment can be described thus: Antifungal activity against Beauveria bassiana at 10 ug/disc after 48 hrs by disc diffusion assay. The format is functional. The settings on record: read-out: IZ. A digest of the protocol:
as §1

The next experiment concerns Aedes aegypti. The experiment can be described thus: Induction of locomotory deffect in Aedes aegypti Rockefeller larvae after 24 hrs. Format: functional, organism-based. A digest of the protocol:
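Eggs hatched under vacuum for 30 min and larvae kept at 25 °C in tap water with liver powder suspension. At 24 h posthatch, 7–11 larvae per well of a 24-well plate were placed in 0.9 mL food/water. Treatments were added in 100 µL distilled water, and effects were scored 24 h later.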

The source of these data is ChEMBL document CHEMBL1141435, “Serinocyclins A and B, cyclic heptapeptides from Metarhizium anisopliae” (J Nat Prod, 2007).

Regarding `CCCCC[C@@H](O)[C@H]1C(=O)O[C@H](C)[C@@H](O)/C=C/C=C/C=C/C=C/C=C(\C)[C@@H](O)C[C@H](O)C[C@H](O)C[C@H](O)C[C@H](O)C[C@H](O)C[C@@H]1O` [FILIPIN], the zone of inhibition at 10 µg/disc with Saccharomyces cerevisiae, in the experiment with Botrytis, in the experiment on Bacillus cereus, in the experiment with Escherichia coli, in the experiment with Colletotrichum and in the experiment on Beauveria bassiana was over 5 mm throughout.

`NCC[C@H](O)C[C@H]1NC(=O)[C@H](CO)NC(=O)[C@@H]2C[C@@H](O)CN2C(=O)C2(CC2)NC(=O)[C@H](CO)NC(=O)[C@@H](CO)NC(=O)CCNC1=O` [SERINOCYCLIN A] registered an EC50 in the experiment with Aedes aegypti of 59 ppm.

`CN(C)[C@@H]1C(O)=C(C(N)=O)C(=O)[C@@]2(O)C(O)=C3C(=O)c4c(O)cccc4[C@@](C)(O)[C@H]3C[C@@H]12` [TETRACYCLINE]: the zone of inhibition at 10 µg/disc with Saccharomyces cerevisiae, in the experiment on Botrytis, with Bacillus cereus, with Escherichia coli, with Colletotrichum and in the experiment on Beauveria bassiana was over 5 mm in each case.
